Reference: ChEMBL document CHEMBL1122923, “Structural features of imidazole derivatives that enhance styrene oxide hydrolase activity in rat hepatic microsomes” (J Med Chem, 1985)

Assays:
Rattus norvegicus [1] = species on record: Rattus norvegicus; test: Enhancement of styrene hydrolase activity was determined in male wistar rat hepatic microsomes given to 3-methylcholanthrene treated rats; conditions: Liver
Procedure, shortened: (§1)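 Male Wistar rats were pretreated ip with 3-methylcholanthrene 40 mg/kg daily for 3 days; washed liver microsomes were then prepared. Reported as activity ratio ± SD, n = 3-4 or individual.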

[2] = molecular target: T1, Epoxide hydrolase 1 (Rattus norvegicus) (UniProt P07687); test: (§2) Enhancement of epoxide hydrolase activity
T1 sequence (whole entry): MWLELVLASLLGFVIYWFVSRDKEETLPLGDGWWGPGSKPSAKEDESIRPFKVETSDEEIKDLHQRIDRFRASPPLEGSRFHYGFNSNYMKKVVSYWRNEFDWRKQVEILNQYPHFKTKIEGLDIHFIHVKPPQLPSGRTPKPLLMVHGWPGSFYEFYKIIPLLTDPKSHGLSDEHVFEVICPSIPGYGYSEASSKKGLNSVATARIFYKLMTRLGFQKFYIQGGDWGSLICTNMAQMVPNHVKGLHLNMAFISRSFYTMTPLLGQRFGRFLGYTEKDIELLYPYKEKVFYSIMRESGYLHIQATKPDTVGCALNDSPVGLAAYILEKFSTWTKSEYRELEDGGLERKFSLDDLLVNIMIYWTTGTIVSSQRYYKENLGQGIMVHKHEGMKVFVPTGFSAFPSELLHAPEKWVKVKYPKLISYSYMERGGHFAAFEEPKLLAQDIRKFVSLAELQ
Procedure, shortened: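 Microsomes from untreated rats, or rats given PB 80 mg/kg or 3MC 40 mg/kg ip daily for 3 days; 0.1-0.2 mg protein, 0.25 M Tris-Cl pH 8.7, 0.03% Tween-80. Value is the ratio of activity with to without derivative; mean ± SD, 3-4 rats.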

Rattus norvegicus [3] = species on record: Rattus norvegicus; test: Enhancement of styrene hydrolase activity was determined in male wistar rat hepatic microsomes given to phenobarbital treated rats; conditions: Liver
Procedure, shortened: (§3)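 Rats were given phenobarbital 80 mg/kg ip daily for 3 days before washed hepatic microsomes were prepared. Ratio of activity with vs without derivative, from 3-4 rats or individual values.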

Rattus norvegicus [4] = species on record: Rattus norvegicus; test: Enhancement of styrene hydrolase activity was determined in male wistar rat hepatic microsomes given to untreated rats; conditions: Liver
Procedure, shortened: (§4)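 Hepatic microsomes (washed) from untreated male Wistar rats (200 ± 20 g). Incubation: 0.25 M Tris-Cl pH 8.7, 0.03% Tween-80, 0.1-0.2 mg protein, 37 °C, 10 min, stopped with hexanes, duplicate tubes. Enhancement is the activity ratio with/without derivative, mean ± SD of 3-4 rats.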

[5] = molecular target: T1, Epoxide hydrolase 1 (Rattus norvegicus); test: Enhanced styrene oxide hydrolase activity pH 8.7; format: functional
Procedure, shortened: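 Imidazoles were added from aqueous solution, with diluted HCl or solvent in reference tubes, and incubated 10 min at 37 °C. Hexane stopped the reaction; tubes were run in duplicate. E100 (the concentration giving a 100% rise) came from the linear concentration-effect plot; mean ± SD over n rats.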

Rattus norvegicus [6] = species on record: Rattus norvegicus; test: Maximum enhancement of styrene oxide hydrolase activity was reported at compound concentration of 1e-2M
[7] = Partition coefficient (logP); format: physicochemical; conditions: octanol/water
Rattus norvegicus [8] = species on record: Rattus norvegicus; test: Maximum enhancement of styrene oxide hydrolase activity was reported at compound concentration of 1e-1M
[9] = molecular target: T1, Epoxide hydrolase 1 (Rattus norvegicus); test: as §2; remark: listed apart in the source
Procedure, shortened: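 Microsomes from untreated rats with a concentration series of N-1-substituted imidazoles added from aqueous solution. Styrene oxide hydrolysis in 0.25 M Tris-Cl pH 8.7, 0.03% Tween-80, 10 min, duplicate tubes, no-tissue blanks. E100 is the concentration giving 100% enhancement, read from the linear concentration-effect range using at least three concentrations on each side. Mean ± SD over individual rats.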

Rattus norvegicus [10] = species on record: Rattus norvegicus; test: Maximum enhancement of styrene oxide hydrolase activity was reported at compound concentration of 5e-2M
Rattus norvegicus [11] = species on record: Rattus norvegicus; test: Maximum enhancement of styrene oxide hydrolase activity was reported at compound concentration of 5e-3 M
Rattus norvegicus [12] = species on record: Rattus norvegicus; test: Maximum enhancement of styrene oxide hydrolase activity was reported at compound concentration of 1e-3 M
Rattus norvegicus [13] = species on record: Rattus norvegicus; test: Maximum enhancement of styrene oxide hydrolase activity was reported at compound concentration of 1e-4M
Procedure, shortened: (§5)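 Washed liver microsomes from untreated male Wistar rats (200 ± 20 g), stored at -20 °C. Tubes (0.145 mL) held 0.25 M Tris-Cl pH 8.7, 0.03% Tween-80, 0.1-0.2 mg microsomal protein and ¹⁴C-styrene oxide. Imidazoles were added from aqueous solution, in duplicate tubes at each concentration. Incubation was 10 min at 37 °C, stopped with hexanes. Maximum enhancement is the highest activity ratio (with/without additive) observed; mean ± SD over individual rats.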

Rattus norvegicus [14] = species on record: Rattus norvegicus; test: Enhancement of styrene hydrolase activity was determined in male wistar rat hepatic microsomes given to phenobarbital treated rats.; conditions: Liver; procedure, shortened: as §3
Rattus norvegicus [15] = species on record: Rattus norvegicus; test: Enhancement of styrene hydrolase activity was determined in male wistar rat hepatic microsomes given to 3-methylcholanthrene treated rats.; conditions: Liver; procedure, shortened: as §1
Rattus norvegicus [16] = species on record: Rattus norvegicus; test: Enhancement of styrene hydrolase activity was determined in male wistar rat hepatic microsomes given to untreated rats.; conditions: Liver; procedure, shortened: as §4
Rattus norvegicus [17] = species on record: Rattus norvegicus; test: Maximum enhancement of styrene oxide hydrolase activity was reported at compound concentration of 5e-4 M; procedure, shortened: as §5

Structure (SMILES)	Log 1/E100 [2]	E100 [5] [µM]	logP ([7]; read-out: logP)	also measured
c1ccc(-n2ccnc2)cc1	3.48	330	1.48	Enhancement (Rattus norvegicus [1]): 3.75; Enhancement (Rattus norvegicus [3]): 3.15; Enhancement (Rattus norvegicus [4]): 3.34; Max enhancement (Rattus norvegicus [6]): 4.7
c1c[nH]cn1 [IMIDAZOLE]	–	8800	-0.42	Max enhancement (Rattus norvegicus [8]): 5.1; Log 1/E100 [9]: 2.05
CCn1ccnc1	–	2800	0.81	Max enhancement (Rattus norvegicus [10]): 4.6; Log 1/E100 [9]: 2.55
c1ccc(Cn2ccnc2)cc1 [BENZYLIMIDAZOLE]	3.64	230	2.01	Max enhancement (Rattus norvegicus [11]): 5.7
O=[N+]([O-])c1ccc(-n2ccnc2)cc1	2.4	3900	1.19	Max enhancement (Rattus norvegicus [12]): 1.3
Clc1ccccc1C(c1ccccc1)(c1ccccc1)n1ccnc1 [CLOTRIMAZOLE]	–	6.2	–	Max enhancement (Rattus norvegicus [13]): 5.4; Log 1/E100 [9]: 5.21; logP [7]: 6.14
c1ccc(C2NCCN2)cc1	–	–	–	Enhancement (Rattus norvegicus [1]): 1.15; Enhancement (Rattus norvegicus [3]): 1.11; Enhancement (Rattus norvegicus [4]): 1.19
c1ccc(-c2c[nH]cn2)cc1	–	–	–	Enhancement (Rattus norvegicus [14]): 2.45; Enhancement (Rattus norvegicus [15]): 2.61; Enhancement (Rattus norvegicus [16]): 2.3
Fc1ccc(-n2ccnc2)cc1	3.26	550	1.67	Max enhancement (Rattus norvegicus [11]): 4.4
CC(=O)N1CCN(c2ccc(OCC3COC(Cn4ccnc4)(c4ccc(Cl)cc4Cl)O3)cc2)CC1 (centres undefined)	–	54	–	Max enhancement (Rattus norvegicus [12]): 3.3
Clc1ccc(COC(Cn2ccnc2)c2ccc(Cl)cc2Cl)c(Cl)c1 (centres undefined) [MICONAZOLE]	4.08	84	5.84	Max enhancement (Rattus norvegicus [17]): 3.1
Oc1ccc(-n2ccnc2)cc1	3.62	240	0.94	Max enhancement (Rattus norvegicus [12]): 3.8
c1ccc(-c2ncc[nH]2)cc1	–	–	–	Enhancement (Rattus norvegicus [14]): 1.99; Enhancement (Rattus norvegicus [15]): 2.09; Enhancement (Rattus norvegicus [16]): 2
Cn1ccnc1 [1-METHYLIMIDAZOLE]	1.94	12000	0.28	Max enhancement (Rattus norvegicus [10]): 3.9
